An excerpt weighted towards active compounds, which were near 3.4% of everything screened.
TAAR1 ag = human TAAR1 agonism; activation, % at 3 µM; CHO RD-HGA16 TAAR1, Fluo-8 calcium fluorescence; vehicle wells 0%, saturating PEA agonist 100%; 360,000 tested, 0.99% active;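 active = activation above the mean activation of all test compounds in the run plus 3 SD, cut at about 38% in these data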
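Test system: RD-HGA16 (CHO) cells co-expressing Gα16 and hTAAR1; dosing: one-point dosing at 3 µM (nominal); timing: 17-24 h seeding, 75 min 37 °C dye, 30 min RT; signal: kinetic Fluo-8 calcium fluorescence; read-out basis: % activation relative to PEA EC100 response; controls: DMSO and PEA EC100; replicates: n 1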
GPR7 antagonist = antagonists of human GPR7 (neuropeptides B/W receptor 1); GPR7-expressing cells, fluorescence antagonist assay; inhibition, % at 4.4 µM; 290,000 tested, 1.1% active; AID 1861; in the data active = inhibition above about 16%, passing the limit was not always enough;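 note: cells stimulated with the agonist NPW; 0% = agonist with vehicle and 100% = vehicle without agonist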
TRPML3 agonist = human mucolipin-3 channel agonism; AID 1448; activation, % at 3 µM; 220,000 tested, 0.29% active; HEK293 TRPML3-YFP, Fluo-8 calcium fluorescence; 100% = the carbachol control signal;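 active = activation above its plate's cutoff, the mean activation of the plate's test wells plus 3 SD, cut at about 12% in these data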;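 note: 0% = DMSO only wells and 100% = carbachol wells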
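Test system: TRPML3-YFP stable HEK293 cells. Doses: single point at 3 µM. Incubation: dye loading 1 h 37 °C then 30 min ambient, 125 s read. Signal: Fluo-8 calcium dye fluorescence, ex 470-495, em 515-575 nm. Measure: percent activation from peak-to-basal fluorescence ratio, scaled between DMSO and carbachol.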
TAAR1 antag = antagonists of human TAAR1. Q96RJ0. CHO RD-HGA16 TAAR1, Fluo-8 calcium fluorescence, antagonist. inhibition, % at 3 µM. 360,000 tested, 1.5% active;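 active = inhibition above a per-plate cutoff, the mean inhibition of test compounds on that plate plus 3 SD, cut at about 49% in these data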;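 note: 0% = DMSO plus EC80 beta-PEA response and 100% = DMSO alone without agonist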
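Test system – hTAAR1-expressing CHO RD-HGA16 cells, Gα16-coupled · Reagent – β-PEA at EC80 concentration, post-compound challenge · Compound dosing – 3 µM, single point · Timing – 140 s kinetic read after compound, 140 s after agonist · Detection – Fluo-8 intracellular calcium dye fluorescence, real-time kinetic reads · Control set – DMSO and EC80 PEA controls · Repeats – n of 1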
LANA-H2A inh = blocks KSHV LANA binding to histone H2A/H2B; AID 2629; 320,000 tested, 0.6% active; inhibition, % (test concentration not listed); cell-free LANA-H2A/H2B peptide, fluorescence polarization; in the data active = inhibition mostly above about 10%, no sharp cut-off; inactive = mostly below about 6.7%
zfTRPN1 agonist = agonists of zebrafish TRPN1 channel; HEK293 zebrafish TRPN1-YFP, Fluo-8 calcium fluorescence; 100% = response to 87 µM carbachol; activation, % at 3 µM; 220,000 tested, 0.18% active; AID 1424;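 active = activation above its plate's cutoff, the mean activation of test wells on that plate plus 3 SD, cut at about 19% in these data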;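 note: 0% = DMSO alone and 100% = 87 µM carbachol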
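Assay system: Zebrafish TRPN1-YFP in HEK293 cells | Incubation: Dye loading 1 h at 37 °C, then 30 min room temperature | Measured by: Kinetic Fluo-8 fluorescence, ex 470-495, em 515-575 nm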
* = called active by the depositor; · = not tested or not shown.

SMILES | TAAR1 ag | GPR7 antagonist | TRPML3 agonist | TAAR1 antag | LANA-H2A inh | zfTRPN1 agonist
O=C(Nc1ccccc1Cl)C1CCCN(S(=O)(=O)c2ccc(F)cc2)C1 (stereo not given) | 5.5 | 10.7 | 0.0 | 6.8 | 8.8* | 0.5
COc1ccc(-c2csc3nc(C)n(-n4cccc4)c(=O)c23)cc1 | 2.4 | -9.9 | -1.0 | 0.6 | -2.8 | -1.7
CC(C)(C)c1ccc(C(=O)Nn2cnnc2)cc1 | 3.7 | -0.6 | · | -6.9 | -25.5 | ·
CC(C)C(c1nnnn1Cc1ccc(F)cc1)N1CCC(C(N)=O)CC1 (stereo not given) | 2.7 | -2.0 | 0.5 | 7.5 | 38.6* | 0.9
CCOc1ccc2ccccc2c1C(=O)N1CCN(c2ccccc2)CC1 | 11.0 | 19.8* | -1.0 | -0.6 | 3.6 | -1.1
CCCN1C(=O)c2cc(C(=O)Nc3cccc(C(C)=O)c3)ccc2C1Nc1cccc(C(C)=O)c1 (stereo not given) | 14.0 | 0.5 | -0.3 | 73.8* | -3.4 | 2.2
CC(=O)Oc1ccc(OC(C)=O)c2c1CC1(C)OC1(C)C2 (stereo not given) | 5.7 | · | · | -27.6 | · | ·
Nc1ncnc2c1ncn2[C@@H]1O[C@H](C(=O)N[C@@H](CCc2ccccc2)C(=O)N2CCN(C(=O)N3CCOCC3)CC2)[C@@H](O)[C@H]1O | 0.8 | · | · | -12.7 | · | ·
CC(=O)c1ccc(-c2ccccc2C2=CC(=O)CC(C)(C)C2=O)cc1 | -0.8 | · | · | -3.0 | · | ·
CCN(CC)S(=O)(=O)c1cccc(NC(=O)COc2ccc(C#N)cc2OC)c1 | 10.7 | -14.6 | 1.2 | 4.7 | -0.6 | 2.5
CC(C)[C@H](NS(=O)(=O)c1ccc(Cl)cc1)C(=O)OCC(=O)NCCN1C(=O)CSC1=O | 2.7 | -8.0 | · | -6.9 | -0.7 | ·
COc1cccc(CN(C)Cc2cc(=O)oc3c(C)c(C)ccc23)c1 | 2.4 | -18.1 | · | 13.3 | 0.5 | ·
CCN(CC)c1ccc2cc(-c3nnc(-c4ccc(Br)cc4)o3)c(=O)oc2c1 | · | -7.7 | 4.5 | · | · | 5.5
Cc1c(C(=O)O)sc2nc3n(c(=O)c12)CCC(C)CC3 (stereo not given) | 2.5 | -10.9 | 0.1 | -18.2 | 20.1* | -1.4
CC(C)COc1ccc(-c2nn(-c3ccccc3)cc2C(=O)Nc2nccs2)cc1 | 11.0 | 9.3 | 1.6 | 72.7* | 5.7 | 0.2
CC1(c2ccccc2)NC(=O)N(CC(=O)Nc2ccccc2N2CCCCC2)C1=O (stereo not given) | 24.3 | · | · | 30.0 | -1.4 | ·
COc1ccc(NC(=O)CN2CCN(S(=O)(=O)N3CCCCCC3)CC2)cc1 | -2.4 | -4.5 | · | 7.0 | 5.6 | ·
CCOc1ccccc1N1CCN(C(=O)c2cccc(-c3ccc(O)cc3)c2)CC1 | 13.7 | -10.0 | 0.2 | 51.3* | 2.1 | -0.4
COc1cc(CN2C[C@@H](CO)O[C@@H](n3cnc4c(Nc5ccccc5)ncnc43)C2)cc(OC)c1OC | 15.2 | · | · | 60.5* | · | ·
Cc1ccccc1NC(=O)c1cccc(C(=O)Nc2ccccc2C)c1 | 0.5 | · | · | -47.8 | 4.0 | ·
O=C(C1CCN(S(=O)(=O)c2cccc3nsnc23)CC1)N1CC=C(c2ccccc2)CC1 | 12.9 | 3.2 | -0.4 | 56.1* | -3.9 | 1.6
C=CCNc1ncnc2c1ncn2[C@H]1CN(CCc2ccccc2)C[C@@H](CO)O1 | 37.6* | · | · | -18.0 | · | ·
COc1ccc2oc(C(=O)Nc3ccccn3)c(C)c2c1 | 1.5 | -15.7 | · | -22.7 | 1.6 | ·
COc1ccc(-c2ccc3c(n2)CCCN3S(=O)(=O)c2ccc(OC)cc2)cc1 | 1.8 | · | · | 19.6 | · | ·
COc1ccccc1N1CCN(c2ccc3c(c2)S(=O)(=O)c2cccc(C(=O)NCC4CC4)c2C3=O)CC1 | 13.0 | · | · | 53.8* | · | ·
Cc1c(C(=O)NCc2ccco2)oc2ccc(S(=O)(=O)N3CCC4(CC3)OCCO4)cc12 | 11.0 | 7.5 | 1.0 | 2.8 | -0.3 | 2.6
CC(=O)O[C@H]1C=C[C@@H](C#Cc2ccc(C(C)(C)C)cc2)O[C@@H]1COC(=O)Nc1ccccc1 | 0.1 | · | · | -1.9 | · | ·
CCNC(=O)c1sc2cc(C)ccc2c1Cl | 5.9 | 4.1 | -0.2 | 11.4 | 36.0* | -2.6
CC(C)Cn1c(N)c(C(=O)COC(=O)CC23CC4CC(CC(C4)C2)C3)c(=O)n(C)c1=O | 3.7 | 20.9* | 1.1 | 40.6 | 2.6 | 1.2

Compound activity (PubChem BioAssay)
